Reference: ChEMBL document CHEMBL3769393, “Chiral pool synthesis and biological evaluation of C-furanosidic and acyclic LpxC inhibitors” (Eur J Med Chem, 2016)
pIC50, pKi: −log10 of the molar value.

Assays:
Escherichia coli [1] = assay: Antibacterial activity against Escherichia coli BL21(DE3) cells assessed as diameter of zone of growth inhibition after overnight incubation at 37 degC by agar disc diffusion clearance assay; type: functional
Procedure, shortened: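 Overnight LB broth cultures (37 °C, 200 rpm); 150 µL spread on LB agar. 6 mm filter discs loaded with 15 µL of 10 mM compound in DMSO. DMSO disc as negative control, CHIR-090 as positive control. Plates kept overnight at 37 °C, then diameter of the growth-inhibition zone measured.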

Escherichia coli [2] = assay: Antibacterial activity against envA mutant Escherichia coli D22 cells assessed as diameter of zone of growth inhibition after overnight incubation at 37 degC by agar disc diffusion clearance assay; type: functional
Procedure, shortened: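 E. coli D22 (defective strain) grown overnight in LB broth at 37 °C, 200 rpm; 150 µL of overnight suspension spread on LB agar. 6 mm filter paper discs loaded with 15 µL compound (10 mM in DMSO); DMSO disc as negative control, CHIR-090 as positive control. Plates incubated overnight at 37 °C; growth-inhibition zone diameter measured.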

[3] = Inhibition of Escherichia coli BL21(DE3) LpxC C63A mutant using UDP-3-O-(R-3-hydroxymyristoyl)-N-acetylglucosamine as substrate incubated for 30 mins by o-phthaldialdehyde-2-mercaptoethanol based fluorescence assay
[4] = Inhibition of Escherichia coli BL21(DE3) LpxC C63A mutant using UDP-3-O-(R-3-hydroxymyristoyl)-N-acetylglucosamine as substrate incubated for 30 mins by Cheng-Prusoff equation analysis

Row | Compound | diameter of the inhibition zone (DIZ) (Escherichia coli [1]) [mm] | diameter of the inhibition zone (DIZ) (Escherichia coli [2]) [mm] | pIC50 [3] | pKi [4]
1 | O=C(NO)c1ccc(-c2ccc(C#Cc3ccccc3)cc2)o1 | <6 | 8 |  | 
2 | O=C(NO)[C@@H]1C[C@H](O)[C@H](c2ccc(C#Cc3ccc(CN4CCOCC4)cc3)cc2)O1 | <6 | 15.3 | 4.06 | 4.92
3 | CC1(C)O[C@@H]2[C@H](O1)[C@H](c1ccc(C#Cc3ccc(CN4CCOCC4)cc3)cc1)O[C@@H]2C(=O)NO | <6 | 14.7 | < 3.70 | < 4.56
4 | O=C(NO)[C@@H](CO)O[C@@H](CO)c1ccc(C#CC#Cc2ccccc2)cc1 | 7.1 | 10.5 | 4.70 | 5.57
5 | CO[C@H]1[C@@H](O)[C@@H](C(=O)NO)O[C@H]1c1ccc(C#Cc2ccc(CN3CCOCC3)cc2)cc1 | <6 | 20.5 | < 3.70 | < 4.56
6 | O=C(NO)[C@H]1O[C@@H](c2ccc(C#Cc3ccc(CN4CCOCC4)cc3)cc2)[C@@H](O)[C@H]1O | <6 | 13.2 | < 3.70 | < 4.56
7 | O=C(NO)[C@H]1O[C@@H](c2ccc(C#CC#Cc3ccccc3)cc2)[C@@H](O)[C@H]1O | <6 | 9 | 4.49 | 5.36
8 | O=C(NO)[C@@H](CO)O[C@@H](CO)c1ccc(C#Cc2ccccc2)cc1 | <6 | 9.3 | < 3.70 | < 4.56
9 | O=C(NO)[C@H]1O[C@H](c2ccc(C#Cc3ccccc3)cc2)[C@@H](O)[C@H]1O | 6.8 | 13.6 | 4.37 | 5.23
10 | O=C(NO)[C@@H]1O[C@H](c2ccc(C#Cc3ccc(CN4CCOCC4)cc3)cc2)[C@@H](O)[C@H]1O | <6 |  | 4.38 | 5.24
11 | O=C(NO)[C@H](CO)O[C@H](CO)c1ccc(C#Cc2ccc(CN3CCOCC3)cc2)cc1 | 9.6 | 20.4 | 5.59 | 6.46
12 | O=C(NO)[C@@H]1O[C@H](c2ccc(C#Cc3ccccc3)cc2)[C@@H](O)[C@H]1O | <6 | 16.3 | < 3.70 | < 4.56
13 | O=C(NO)[C@@H]1O[C@@H](c2ccc(C#Cc3ccc(CN4CCOCC4)cc3)cc2)[C@@H](O)[C@H]1O | <6 | 22.1 | 5.00 | 5.85
14 | O=C(NO)[C@@H]1O[C@H](c2ccc(C#CC#Cc3ccccc3)cc2)[C@@H](O)[C@H]1O | 10.7 | 14.5 | 5.30 | 6.16
15 | O=C(NO)[C@H](CO)O[C@@H](CO)c1ccc(C#CC#Cc2ccccc2)cc1 | 9 | 18 | 5.36 | 6.22
16 | O=C(NO)[C@H](CO)O[C@@H](CO)c1ccc(C#Cc2ccc(CN3CCOCC3)cc2)cc1 | 14.3 | 27.9 | 4.68 | 5.54
17 | O=C(NO)[C@H]1O[C@@H](c2ccc(C#Cc3ccccc3)cc2)[C@@H](O)[C@H]1O | <6 | 6.5 | < 3.70 | < 4.56
18 | O=C(NO)[C@H](CO)O[C@H](CO)c1ccc(C#Cc2ccccc2)cc1 | <6 | 16.2 | < 3.70 | < 4.56
19 | O=C(NO)[C@@H]1O[C@@H](c2ccc(C#Cc3ccccc3)cc2)[C@@H](O)[C@H]1O | <6 | 18 | 4.62 | 5.48
20 | O=C(NO)[C@H](CO)O[C@H](CO)c1ccc(C#CC#Cc2ccccc2)cc1 | 13.7 | 21.3 | 5.77 | 6.64
21 | O=C(NO)[C@H](CO)O[C@@H](CO)c1ccc(C#Cc2ccccc2)cc1 | 6.8 | 21.3 | 3.82 | 4.68
22 | O=C(NO)[C@@H]1O[C@@H](c2ccc(C#CC#Cc3ccccc3)cc2)[C@@H](O)[C@H]1O | <6 | 15.7 | 4.82 | 5.68
23 | O=C(NO)[C@H]1O[C@H](c2ccc(C#Cc3ccc(CN4CCOCC4)cc3)cc2)[C@@H](O)[C@H]1O | 9.8 | 20.2 | 4.47 | 5.33
24 | O=C(NO)[C@@H](CO)O[C@@H](CO)c1ccc(C#Cc2ccc(CN3CCOCC3)cc2)cc1 | <6 | 20.3 | 3.74 | 4.60
25 | O=C(NO)[C@@H](CO)O[C@H](CO)c1ccc(C#Cc2ccc(CN3CCOCC3)cc2)cc1 | 16 | 26.1 | 5.10 | 5.96
26 | CO[C@@H]1[C@H](O)[C@H](c2ccc(C#Cc3ccc(CN4CCOCC4)cc3)cc2)O[C@@H]1C(=O)NO | <6 | 11.7 | < 3.70 | < 4.56
